The record followed here is PubChem BioAssay AID493187 (Sanford-Burnham Center for Chemical Genomics, 2011).

The campaign covered roughly 340,000 compounds. About 190 (0.056%) were called active. Only a selection was taken, and actives are over-represented in it overall. Values without a mark were called inactive.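 Rule for the calls: active = activation of 40% or more at 20 µM, a change of -40% or lower; inactive = the rest.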

In this test the target is Hexokinase HKDC1 (Homo sapiens) (UniProt Q2TB90). Briefly: HKDC1 hexokinase activators, primary screen, biochemical, fluorescence, uHTS (AID 493187). To be noted: recombinant HKDC1, G6PDH/diaphorase resazurin fluorescence; at 20 µM; stronger effect = lower value. In short, it runs like this: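 Material: in-house human HKDC1 enzyme, G6PDH and diaphorase coupling enzymes | Quantity: HKDC1 at 5 µg/mL final | Medium: Tris buffer at pH 8.0 containing MgCl2 | Compound dosing: 20 µM single dose | Schedule: 90 min reaction at room temperature, dark | Measured by: Resorufin fluorescence, 525/613 nm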
Hexokinase HKDC1 (Homo sapiens), sequence (Q2TB90 whole entry, looked up): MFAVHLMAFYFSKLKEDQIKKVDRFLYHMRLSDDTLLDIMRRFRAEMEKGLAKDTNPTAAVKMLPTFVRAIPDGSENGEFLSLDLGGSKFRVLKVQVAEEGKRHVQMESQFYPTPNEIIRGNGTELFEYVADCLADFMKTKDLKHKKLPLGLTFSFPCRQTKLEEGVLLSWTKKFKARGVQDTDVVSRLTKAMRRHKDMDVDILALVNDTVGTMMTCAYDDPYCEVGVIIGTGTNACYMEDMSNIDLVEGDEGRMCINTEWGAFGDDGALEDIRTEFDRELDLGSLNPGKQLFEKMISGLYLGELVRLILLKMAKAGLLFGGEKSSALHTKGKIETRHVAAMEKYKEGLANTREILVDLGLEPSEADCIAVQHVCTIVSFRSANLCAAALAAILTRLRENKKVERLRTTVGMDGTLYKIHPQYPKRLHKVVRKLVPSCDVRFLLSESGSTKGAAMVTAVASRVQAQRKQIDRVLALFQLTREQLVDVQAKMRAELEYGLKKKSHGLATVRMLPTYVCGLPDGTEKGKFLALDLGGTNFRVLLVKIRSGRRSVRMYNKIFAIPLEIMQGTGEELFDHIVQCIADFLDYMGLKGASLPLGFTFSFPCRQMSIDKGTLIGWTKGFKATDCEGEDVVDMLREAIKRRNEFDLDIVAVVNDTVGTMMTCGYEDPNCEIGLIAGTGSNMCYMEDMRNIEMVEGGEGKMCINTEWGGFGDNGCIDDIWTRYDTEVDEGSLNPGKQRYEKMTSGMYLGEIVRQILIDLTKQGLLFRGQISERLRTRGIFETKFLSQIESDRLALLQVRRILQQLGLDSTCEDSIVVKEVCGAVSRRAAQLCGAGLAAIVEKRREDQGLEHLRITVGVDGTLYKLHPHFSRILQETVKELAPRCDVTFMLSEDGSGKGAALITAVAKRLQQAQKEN
On the technique in general: The colour change of resazurin is a common sign of viable cells or microbes.
In the case of `Cc1ccc2oc(=O)c3cnn(CC(=O)N4CCCCCC4)c3c2c1`, the activity change, negative = activation is -44.7% (active).

As for `CN1c2ccc(C=O)c3c(C=O)ccc(c23)N(C)C1(C)C`, the activity change, negative = activation is 36.4%.

With `Nc1ccc2nc3c(=O)[nH]c(=S)[nH]c3nc2c1`, the activity change, negative = activation is 69.9%.

Regarding `O=C(CSc1cccc2cccnc12)N/N=C/c1cccnc1`, the activity change, negative = activation was -52.6% (active).

Take `CCCc1nc2oc3c(OCC)ncnc3c2c2c1COC(C)(C)C2`: the activity change, negative = activation is 37.7%.

In the case of `COc1ccc2c(c1)c(=Cc1ccc(N(C)C)cc1)c1cc(-c3ccccc3)[n+](C)n12`, the activity change, negative = activation was 43.2%.

`O=c1ccc2c(-c3ccccc3S(=O)(=O)O)c3ccc(O)c(O)c3oc-2c1O`: the activity change, negative = activation is 38.4%.

For `COc1ccc(N(CC(=O)N/N=C/c2cccc3c2OCCO3)S(=O)(=O)c2ccc(NC(C)=O)cc2)cc1`, the activity change, negative = activation was 38.1%.

Turning to `C[N+](C)(CCCCCC[N+](C)(C)CCCN1C(=O)c2cccc3cccc(c23)C1=O)CCCN1C(=O)c2cccc3cccc(c23)C1=O`, the activity change, negative = activation is -66.9% (active).

Regarding `COc1ccc(C(CCN(Cc2ccc(OC)c(OC)c2)C(=O)CCl)c2ccccc2)cc1` (stereo not drawn), the activity change, negative = activation is 35.4%.

Consider `CCC(=C/c1sc2ccc3ccccc3c2[n+]1C)/C=C1\Sc2ccc3ccccc3c2N1C`, for which the activity change, negative = activation is 45%.

With `Cc1cc(C(=O)CCl)c(C)n1CC1COc2ccccc2O1` (stereo not drawn), the activity change, negative = activation is 38.2%.

On to `O=C1C(Cl)=C(Oc2ccccc2)C(=O)c2ccccc21`, for which the activity change, negative = activation is 65.2%.

For the molecule `Clc1cccc(N=C2NN=C(c3ccc4c(c3)OCCO4)CS2)c1`, the activity change, negative = activation was -169% (active).

`CC(=O)N(C1=C(Cl)C(=O)c2ccccc2C1=O)c1ccc(C(=O)O)cc1`: the activity change, negative = activation is 52.2%.

For `CC(C)(C)Nc1c(N)c(=O)oc2ccccc12`, the activity change, negative = activation was 44.6%.

In the case of `CCc1ccc2c(c1)C1(NN=C(c3ccccc3)S1)C(=O)N2` (stereo not drawn), the activity change, negative = activation was -48.1% (active).

Turning to `COc1ccc(NC(=O)CSc2ccc(-c3ccco3)nn2)c(OC)c1`, the activity change, negative = activation is 47.3%.

As for `O=C(c1cccnc1)N(c1cc2sc(=O)oc2c2ccccc12)S(=O)(=O)c1ccccc1`, the activity change, negative = activation is 38.2%.

As for `Cc1cc(C2=NNC(=Nc3ccc(S(=O)(=O)N4CCOCC4)cc3)SC2)c(C)n1CC1CCCO1` (stereo not drawn), the activity change, negative = activation was -70% (active).

For `O=C(NC1=CC(=O)c2ccccc2C1=O)c1ccccc1`, the activity change, negative = activation is 54.1%.

Take `O=c1[nH]c2ccccc2n2c(-c3ccccc3)nnc12`: the activity change, negative = activation is 46.7%.

Regarding `Cc1ccc(Nc2nc(-c3sc(NC(=O)c4ccccc4)nc3C)cs2)cc1`, the activity change, negative = activation is -77.6% (active).

In the case of `CC(=O)/C(=N\Nc1ccc(Cl)cc1Cl)Sc1cccc2cccnc12`, the activity change, negative = activation was -40.8% (active).

`CCOC(=O)C1=C(c2ccc(OC)cc2)C(=O)c2ccccc2C1=O`: the activity change, negative = activation is 81.4%.

Regarding `O=S(=O)(Nc1ccc(O)c2ccccc12)c1ccc(OC(F)(F)F)cc1`, the activity change, negative = activation is 52%.

On to `CCOC(=O)CSc1nc2ccc(C)cc2n2cnnc12`, for which the activity change, negative = activation is 53%.

For `CCn1cc(C(=O)NCc2ccc3c(c2)OCO3)c2cc(OC)c(OC)cc2c1=O`, the activity change, negative = activation is 37.8%.
